In ChEMBL document CHEMBL4316656, “Antitrypanosomal Activity of Acetogenins Isolated from the Seeds of Porcelia macrocarpa Is Associated with Alterations in Both Plasma Membrane Electric Potential and Mitochondrial Membrane Potential” (J Nat Prod, 2019):
The source made the active and inactive calls. No cut-off for these calls is given here.

Tests used:
Trypanosoma cruzi [1] = assay: Antitrypanosomal activity against Trypanosoma cruzi trypomastigotes measured after 24 hrs by resazurin dye based assay; assay type: functional, organism-based
Method in brief: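 Cell-derived trypomastigotes, 1 × 10^6/well, exposed 24 h at 37 °C; viability by resazurin read at 570 nm; benznidazole as standard; IC50 calculated.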

Trypanosoma cruzi [2] = assay: Antitrypanosomal activity against Trypanosoma cruzi amastigotes infected in peritoneal macrophages (unknown origin) measured after 48 hrs by resazurin dye based assay; assay type: functional, organism-based
Trypanosoma cruzi [3] = assay: Induction of plasma membrane electric potential depolarization in Trypanosoma cruzi trypomastigotes at antitrypanosomal IC50 measured after 60 mins by DiSBAC2(3) dye based flow cytometry; assay type: functional, organism-based
Method in brief: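 Trypomastigotes (2 × 10^6/well) exposed at IC50 for 60 min at 37 °C, then 0.2 μM DiSBAC2(3) added and read by flow cytometry; gramicidin D 0.5 μg/mL defined 100%, untreated 0%; at least two independent assays in duplicate.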

[4] = Cytotoxicity against mouse L929 cells measured after 48 hrs by MTT assay; assay type: cell-based
Method in brief: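 NCTC clone L929 cells, 6 × 10^4/well, incubated with compound 48 h at 37 °C; viability by MTT at 570 nm; CC50 taken as 50% cytotoxic concentration; highest concentration 200 μM.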

Trypanosoma cruzi [5] = assay: Induction of reactive oxygen species generation in Trypanosoma cruzi trypomastigotes at antitrypanosomal IC50 measured after 60 to 120 mins by H2DCFDA dye based fluorescence assay; assay type: organism-based; conditions: in vitro
Method in brief: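 Trypomastigotes incubated with compound at IC50 for 60 and 120 min, then 20 μM H2DCFDA 15 min at 37 °C; fluorescence ex 485/em 520 nm; 10 mM sodium azide positive control, untreated negative; compound background and DMSO controls.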

[6] = Selectivity index, ratio of CC50 for mouse L929 cells to IC50 for Trypanosoma cruzi trypomastigotes; assay type: toxicity; conditions: read-out: Ratio CC50/IC50
Method in brief: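 Ratio of the mammalian CC50 (L929, MTT, 48 h) to the IC50 against trypomastigotes (resazurin, 24 h).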

[7] = Selectivity index, ratio of CC50 for mouse L929 cells to IC50 for Trypanosoma cruzi amastigotes infected in peritoneal macrophages (unknown origin); assay type: toxicity; conditions: read-out: Ratio CC50/IC50
Method in brief: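 Ratio of the L929 CC50 (MTT, 48 h) to the intracellular amastigote IC50 (infected peritoneal macrophages, 48 h).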

Trypanosoma cruzi [8] = assay: Induction of mitochondrial membrane potential depolarization in Trypanosoma cruzi trypomastigotes at antitrypanosomal IC50 measured after 2 hrs by DAPI/Mito tracker red dye based fluorescence microscopic analysis; assay type: functional, organism-based
Method in brief: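 Treated trypomastigotes costained with 10 μM DAPI and 1 μM MitoTracker Red CM-H2XROS, 30 min at 37 °C in the dark, then fluorescence microscopy; CCCP positive control, untreated parasites as reference.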

Trypanosoma cruzi [9] = assay: Antitrypanosomal activity against Trypanosoma cruzi amastigotes infected in peritoneal macrophages (unknown origin) assessed as elimination of parasite at 100 uM by optical microscopic analysis; assay type: functional, organism-based
Method in brief: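 Peritoneal macrophages infected with T. cruzi trypomastigotes (ratio 10:1) and treated at 100 μM. Infected untreated macrophages served as control. Parasite clearance was judged by optical microscopy at 1000× magnification.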

Trypanosoma cruzi [10] = assay: Induction of mitochondrial membrane potential depolarization in Trypanosoma cruzi trypomastigotes at antitrypanosomal IC50 measured after 2 hrs by JC1 dye based flow cytometry; assay type: functional, organism-based
Trypanosoma cruzi [11] = assay: Disruption of plasma membrane integrity in Trypanosoma cruzi trypomastigotes at antitrypanosomal IC50 measured after 120 mins by Sytox green dye based fluorescence assay; assay type: functional, organism-based
Method in brief: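 Trypomastigotes (2 × 10^6/well) with 1 μM SYTOX Green, compound at IC50, fluorescence followed 120 min at ex 485/em 520 nm; 0.5% Triton X-100 gives maximal permeabilization; compound background and DMSO controls; duplicates, at least two independent assays.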

[12] = Trypanosoma cruzi, 24 h, read-out: IC50
[13] = Trypanosoma cruzi, 48 h, read-out: IC50

SMILES	IC50 (Trypanosoma cruzi [1]; [12]) [µM]	IC50 (Trypanosoma cruzi [2]; [13]) [µM]	IC50 (Trypanosoma cruzi [1])	IC50 (Trypanosoma cruzi [2])	Activity (Trypanosoma cruzi [3])	CC50 at 48 h [4] [µM]	Activity (Trypanosoma cruzi [5])	selectivity ratio [6]	selectivity ratio [7]	Activity (Trypanosoma cruzi [8])	Activity (Trypanosoma cruzi [9])	Activity (Trypanosoma cruzi [10])	Activity (Trypanosoma cruzi [11])
O=C(Cn1ccnc1[N+](=O)[O-])NCc1ccccc1 [BENZNIDAZOLE]	5.5	18.7	–	–	–	–	–	–	–	–	–	–	–
CCCCCCCCCCCCCCCCCCCC[C@@H]1C(=O)O[C@H](C)[C@@H]1O	–	–	Not Active	Not Active	–	–	–	–	–	–	–	–	–
CCCCCCCCCCCCCCCCCC(=O)O [STEARIC ACID]	–	–	Not Active	Not Active	–	–	–	–	–	–	–	–	–
CCCCCCCCC#CCCCCCCCC(=O)O	27.6	–	–	Not Active	–	> 200	–	> 7.2	–	–	–	–	–

The next lines start with results.

IC50 (Trypanosoma cruzi [1]; [12]) [µM]	IC50 (Trypanosoma cruzi [2]; [13]) [µM]	IC50 (Trypanosoma cruzi [1])	IC50 (Trypanosoma cruzi [2])	SMILES	Activity (Trypanosoma cruzi [3])	CC50 at 48 h [4] [µM]	Activity (Trypanosoma cruzi [5])	selectivity ratio [6]	selectivity ratio [7]	Activity (Trypanosoma cruzi [8])	Activity (Trypanosoma cruzi [9])	Activity (Trypanosoma cruzi [10])	Activity (Trypanosoma cruzi [11])
0.4	23	–	–	C=CCCCCCCC#CCCCCCCCCCCC1=C(O)C(=C)OC1=O	Active	80	Non-Toxic	200	3.5	Active	Active	Active	inactive
7.8	58.3	–	–	C=CCCCCCCC#CCCCCCCCCCC[C@@H]1C(=O)O[C@H](C)[C@@H]1O	–	> 200	–	> 25.6	> 3.4	–	–	–	–
3.6	27.7	–	–	C=CCCCCCCC#CCCCCCCCCCCC1=C(O)[C@@H](C)OC1=O	Active	> 200	Non-Toxic	> 55.6	> 7.2	Active	Active	Active	inactive
